Source: ChEMBL document CHEMBL4138195, “Discovery of novel propargylamine-modified 4-aminoalkyl imidazole substituted pyrimidinylthiourea derivatives as multifunctional agents for the treatment of Alzheimer's disease” (Eur J Med Chem, 2018)
Active and inactive are the calls of the source. The calls are words filed in the database; no cut-off is given here.

Key:
[1] = target: Butyrylcholinesterase (Rattus norvegicus) (UniProt Q9JKC1); test: Inhibition of BuChE in rat serum at 40 uM using butyrylthiocholine iodide as substrate after 20 mins by Ellman's method
[2] = Inhibition of Cu2+-mediated amyloid beta (1 to 42) peptide-induced cytotoxicity in E17 Sprague-Dawley rat primary cortical neurons assessed as neuroprotective activity by measuring increase in cell viability at 1 uM after 24 hrs by MTT assay
Procedure, shortened: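 Rat E17 primary cortical neurons after 9 days in culture. Aβ1-42 samples, prepared as for the dot blot (± Cu2+, ± compound), added to the cultures at 1 µM for 24 h. Viability by MTT, normalized to the vehicle group. EGCG and clioquinol as positive controls.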

[3] = target: T1, Amine oxidase [flavin-containing] A (Homo sapiens, UniProt P21397); test: Inhibition of recombinant human MAOA using p-tyramine as substrate preincubated for 15 mins followed by substrate addition measured after 15 mins by Amplex red reagent based fluorescence assay
T1 sequence (P21397 whole entry): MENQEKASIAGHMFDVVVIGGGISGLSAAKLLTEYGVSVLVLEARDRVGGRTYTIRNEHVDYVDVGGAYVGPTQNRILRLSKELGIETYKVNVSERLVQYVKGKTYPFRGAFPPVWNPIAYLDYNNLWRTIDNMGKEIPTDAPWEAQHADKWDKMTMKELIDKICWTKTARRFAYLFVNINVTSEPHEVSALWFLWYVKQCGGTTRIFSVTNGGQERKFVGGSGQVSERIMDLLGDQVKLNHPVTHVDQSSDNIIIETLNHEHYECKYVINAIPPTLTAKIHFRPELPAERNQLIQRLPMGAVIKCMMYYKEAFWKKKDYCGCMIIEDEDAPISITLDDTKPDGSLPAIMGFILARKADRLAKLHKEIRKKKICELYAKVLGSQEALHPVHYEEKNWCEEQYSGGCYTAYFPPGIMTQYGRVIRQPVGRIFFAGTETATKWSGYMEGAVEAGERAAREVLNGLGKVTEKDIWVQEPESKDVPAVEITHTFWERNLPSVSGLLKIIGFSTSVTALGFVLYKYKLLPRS

Mus musculus = test: Reversal of scopolamine-induced dementia in ICR mouse assessed as decrease in frequent error incidences at 30 mg/kg, po administered 40 mins prior to scopolamine-challenge by water maze test; type: functional, organism-based
Procedure, shortened: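 Test compound as HCl salt, 30 mg/kg intragastric, given 40 min before scopolamine (4.5 mg/kg i.p.), which was given 20 min before the water maze. Escape latency and errors (entries into no-exit paths) recorded; mean ± SEM.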

Cortical neurone = test: Cytotoxicity against E17 Sprague-Dawley rat primary cortical neurons at 100 uM after 24 hrs by MTT assay relative to donepezil; type: cell-based
Procedure, shortened: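 Primary cortical neurons from E17 SD rat embryos, trypsin-dissociated and cultured 9 days in neurobasal/B27 on poly-L-lysine (3×10^4 cells/well). Treated at 10, 30 and 100 µM for 24 h, with donepezil as reference. MTT (5 mg/mL, 10 µL) for 4 h at 37 °C, absorbance 490 nm, viability as % of vehicle-treated cells; mean ± SEM.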

[4] = Metal chelating activity assessed as compound-Cu2+ complex formation at 40 uM in presence of CuCl2 after 30 mins by UV-visible spectrophotometric analysis
Procedure, shortened: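 UV–vis spectra (200–500 nm) of compound at 40 µM final, alone or with CuCl2, FeSO4, FeCl3 or ZnCl2 (20 µM final), after 30 min in 20 mM HEPES, 150 mM NaCl, pH 7.4, at room temperature.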

Butyrylcholinesterase = Butyrylcholinesterase (Rattus norvegicus, UniProt Q9JKC1); test: Inhibition of BuChE in rat serum using butyrylthiocholine iodide as substrate after 20 mins by Ellman's method
Acetylcholinesterase = target: T2, Acetylcholinesterase (Rattus norvegicus, UniProt P37136); test: Inhibition of AChE in rat cortex homogenate using acetylthiocholine iodide as substrate after 20 mins by Ellman's method
T2 sequence (P37136 whole entry): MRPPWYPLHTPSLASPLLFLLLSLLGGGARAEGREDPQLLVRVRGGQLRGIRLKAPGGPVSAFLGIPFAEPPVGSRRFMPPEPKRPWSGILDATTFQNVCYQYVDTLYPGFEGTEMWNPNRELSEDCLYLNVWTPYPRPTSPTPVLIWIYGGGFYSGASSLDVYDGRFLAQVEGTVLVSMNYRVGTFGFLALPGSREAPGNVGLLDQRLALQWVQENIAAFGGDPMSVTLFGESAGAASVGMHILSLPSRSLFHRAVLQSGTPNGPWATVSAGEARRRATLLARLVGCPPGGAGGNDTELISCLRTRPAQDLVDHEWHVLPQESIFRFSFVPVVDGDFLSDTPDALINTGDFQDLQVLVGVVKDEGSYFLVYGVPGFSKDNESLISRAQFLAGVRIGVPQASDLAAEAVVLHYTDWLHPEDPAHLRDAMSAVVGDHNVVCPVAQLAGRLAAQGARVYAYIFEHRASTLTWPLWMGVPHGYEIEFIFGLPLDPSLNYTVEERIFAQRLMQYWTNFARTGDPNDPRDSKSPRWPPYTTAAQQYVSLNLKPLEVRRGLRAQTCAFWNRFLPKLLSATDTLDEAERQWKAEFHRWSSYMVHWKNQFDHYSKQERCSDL

[5] = target: T3, Amine oxidase [flavin-containing] B (Homo sapiens, UniProt P27338)
T3 sequence (P27338 whole entry): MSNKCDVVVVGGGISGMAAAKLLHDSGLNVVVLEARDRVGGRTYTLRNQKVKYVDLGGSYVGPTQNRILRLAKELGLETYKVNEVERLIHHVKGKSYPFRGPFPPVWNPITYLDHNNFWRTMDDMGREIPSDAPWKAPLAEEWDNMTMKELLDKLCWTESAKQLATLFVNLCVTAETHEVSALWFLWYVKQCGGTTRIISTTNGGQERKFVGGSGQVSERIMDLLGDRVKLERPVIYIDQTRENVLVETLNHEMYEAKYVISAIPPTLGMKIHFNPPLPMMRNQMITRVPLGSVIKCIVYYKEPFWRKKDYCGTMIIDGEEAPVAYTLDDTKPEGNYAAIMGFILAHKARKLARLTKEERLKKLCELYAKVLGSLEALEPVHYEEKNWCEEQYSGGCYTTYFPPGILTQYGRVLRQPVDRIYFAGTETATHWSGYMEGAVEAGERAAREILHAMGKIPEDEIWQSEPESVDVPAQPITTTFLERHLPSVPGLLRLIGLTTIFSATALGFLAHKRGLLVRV

[6] = Inhibition of Cu2+-mediated amyloid beta (1 to 42) (unknown origin) aggregation at 50 uM after 24 hrs by dot blot assay
Rattus norvegicus = organism: Rattus norvegicus; test: Selectivity index, ratio of IC50 for BuChE in rat serum to IC50 for AChE in rat cortex homogenate; type: tissue-based

Chain of Butyrylcholinesterase (Rattus norvegicus) (Q9JKC1 as listed by the source): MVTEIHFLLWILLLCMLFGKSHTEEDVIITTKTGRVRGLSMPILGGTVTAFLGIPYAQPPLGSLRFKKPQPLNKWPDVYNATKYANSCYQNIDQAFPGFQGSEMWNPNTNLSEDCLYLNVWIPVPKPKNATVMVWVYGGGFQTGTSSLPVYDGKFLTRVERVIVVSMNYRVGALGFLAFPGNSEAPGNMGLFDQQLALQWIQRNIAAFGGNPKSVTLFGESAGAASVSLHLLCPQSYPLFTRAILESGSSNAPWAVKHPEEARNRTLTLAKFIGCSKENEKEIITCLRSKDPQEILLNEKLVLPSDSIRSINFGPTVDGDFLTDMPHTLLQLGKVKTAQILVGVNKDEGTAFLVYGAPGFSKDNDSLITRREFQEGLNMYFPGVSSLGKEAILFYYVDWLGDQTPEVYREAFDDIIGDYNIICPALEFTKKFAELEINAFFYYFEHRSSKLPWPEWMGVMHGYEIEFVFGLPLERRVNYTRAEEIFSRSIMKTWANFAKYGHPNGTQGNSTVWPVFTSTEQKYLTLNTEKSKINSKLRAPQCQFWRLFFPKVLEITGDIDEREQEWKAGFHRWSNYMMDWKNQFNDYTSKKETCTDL
Chain of Butyrylcholinesterase (Q9JKC1 whole entry): as the sequence (Q9JKC1 as listed by the source) above

Structure (SMILES): C#CCN(C)Cc1cn(-c2cc(NC(=S)NCC)ncn2)cn1
- inhibition [1]: 12.6%
- Activity [2]: Active
- IC50 [3]: > 50000 nM
- Activity (Mus musculus): Active
- Activity (Cortical neurone): Non-Toxic
- Activity [4]: Active
- IC50 (Butyrylcholinesterase): > 40000 nM
- IC50 (Acetylcholinesterase): 324 nM
- IC50 [5]: 1430 nM
- inhibition [6]: Active
- Ratio IC50 (Rattus norvegicus): > 123
